The target of the experiment is Human integrin αvβ3 receptor (Homo sapiens, UniProt P05106+P06756). It is filed as binding. The settings on record: for IC50: SD; for increase of IC50 compared to the free ligand 1: αvβ3, biotinylated vitronectin binding, from Table 1. A digest of the protocol: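 Immobilized integrin αvβ3 incubated with test compound at graded concentrations (10−12 to 10−5) together with biotinylated vitronectin (1 μg mL−1); bound vitronectin measured. IC50 taken from the inhibition of vitronectin binding, reported as arithmetic mean ± SD of triplicate determinations.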
Sequence of Human integrin αvβ3 receptor (P06756 31-992 limits assumed): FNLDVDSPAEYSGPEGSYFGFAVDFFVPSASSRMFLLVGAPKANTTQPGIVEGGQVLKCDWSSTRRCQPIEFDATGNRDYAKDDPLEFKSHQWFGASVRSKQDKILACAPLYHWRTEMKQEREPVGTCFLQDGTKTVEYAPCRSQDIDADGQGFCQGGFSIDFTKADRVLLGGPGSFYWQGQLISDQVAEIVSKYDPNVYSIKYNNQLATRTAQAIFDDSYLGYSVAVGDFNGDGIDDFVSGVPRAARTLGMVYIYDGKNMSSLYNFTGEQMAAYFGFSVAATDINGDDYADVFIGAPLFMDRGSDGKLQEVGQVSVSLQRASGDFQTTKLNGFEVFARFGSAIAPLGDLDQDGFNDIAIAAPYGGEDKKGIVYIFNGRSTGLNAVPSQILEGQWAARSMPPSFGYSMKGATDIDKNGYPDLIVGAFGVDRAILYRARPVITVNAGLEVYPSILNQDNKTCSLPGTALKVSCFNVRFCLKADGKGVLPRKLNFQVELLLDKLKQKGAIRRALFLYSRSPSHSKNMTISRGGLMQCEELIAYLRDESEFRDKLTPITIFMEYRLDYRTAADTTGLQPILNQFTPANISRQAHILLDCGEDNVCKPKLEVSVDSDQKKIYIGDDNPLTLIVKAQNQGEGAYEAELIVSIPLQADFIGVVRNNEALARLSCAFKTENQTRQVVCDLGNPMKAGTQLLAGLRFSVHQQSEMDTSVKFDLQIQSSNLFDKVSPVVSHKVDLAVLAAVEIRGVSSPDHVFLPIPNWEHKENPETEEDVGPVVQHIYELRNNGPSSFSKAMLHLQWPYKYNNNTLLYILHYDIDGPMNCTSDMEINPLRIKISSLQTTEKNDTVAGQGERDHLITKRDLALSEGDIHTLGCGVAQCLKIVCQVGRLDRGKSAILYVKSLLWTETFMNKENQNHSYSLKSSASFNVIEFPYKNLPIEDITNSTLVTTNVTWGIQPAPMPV
Sequence of Human integrin αvβ3 receptor (P05106 27-718 limits assumed): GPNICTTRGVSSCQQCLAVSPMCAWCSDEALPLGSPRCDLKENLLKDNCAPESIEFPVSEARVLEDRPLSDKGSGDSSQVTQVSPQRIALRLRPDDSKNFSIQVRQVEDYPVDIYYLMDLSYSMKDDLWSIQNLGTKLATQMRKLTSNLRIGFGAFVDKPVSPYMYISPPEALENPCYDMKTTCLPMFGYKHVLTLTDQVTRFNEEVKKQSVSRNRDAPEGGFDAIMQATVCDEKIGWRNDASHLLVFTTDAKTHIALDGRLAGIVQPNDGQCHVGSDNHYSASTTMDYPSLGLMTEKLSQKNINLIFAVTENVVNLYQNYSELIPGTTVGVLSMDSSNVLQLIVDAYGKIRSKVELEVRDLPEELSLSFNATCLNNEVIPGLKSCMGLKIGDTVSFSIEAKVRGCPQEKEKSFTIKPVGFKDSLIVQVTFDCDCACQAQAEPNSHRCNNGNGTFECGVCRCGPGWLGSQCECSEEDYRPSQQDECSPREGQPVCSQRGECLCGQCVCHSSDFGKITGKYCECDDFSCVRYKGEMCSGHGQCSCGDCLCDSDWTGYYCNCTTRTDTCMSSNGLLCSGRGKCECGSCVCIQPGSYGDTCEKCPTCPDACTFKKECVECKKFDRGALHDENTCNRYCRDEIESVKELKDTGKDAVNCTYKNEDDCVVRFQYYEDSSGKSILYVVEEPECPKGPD

As usually defined, the IC50 is the concentration that gives 50% inhibition. A higher IC50 goes with weaker potency in that assay. The compound `CC(=O)O[C@H]1C(=O)[C@@]2(C)[C@H]([C@H](OC(=O)c3ccccc3)[C@]3(O)C[C@H](OC(=O)[C@H](OC(=O)N(C)CCN(C)C(=O)OCc4ccc(NC(=O)[C@H](C)NC(=O)[C@@H](NC(=O)Cc5cc(OCCNC(=O)Cc6cc(OCc7cn(CCOCCOCCOCCOCC(=O)NCc8ccc(CN9C(=O)[C@H]%10CC(=O)N[C@@H](CCCNC(=N)N)C(=O)NCC(=O)N[C@@H](CC(=O)O)C(=O)NC[C@H]9C(=O)N%10)cc8)nn7)cc(OCc7cn(CCOCCOCCOCCOCC(=O)NCc8ccc(CN9C(=O)[C@H]%10CC(=O)N[C@@H](CCCNC(=N)N)C(=O)NCC(=O)N[C@@H](CC(=O)O)C(=O)NC[C@H]9C(=O)N%10)cc8)nn7)c6)cc(OCCNC(=O)Cc6cc(OCc7cn(CCOCCOCCOCCOCC(=O)NCc8ccc(CN9C(=O)[C@H]%10CC(=O)N[C@@H](CCCNC(=N)N)C(=O)NCC(=O)N[C@@H](CC(=O)O)C(=O)NC[C@H]9C(=O)N%10)cc8)nn7)cc(OCc7cn(CCOCCOCCOCCOCC(=O)NCc8ccc(CN9C(=O)[C@H]%10CC(=O)N[C@@H](CCCNC(=N)N)C(=O)NCC(=O)N[C@@H](CC(=O)O)C(=O)NC[C@H]9C(=O)N%10)cc8)nn7)c6)c5)C(C)C)cc4)[C@@H](NC(=O)c4ccccc4)c4ccccc4)C(C)=C1C3(C)C)[C@]1(OC(C)=O)CO[C@@H]1C[C@@H]2O` [compound 9, (cyclo[DKP‐RGD])4‐Val‐Ala‐PTX] displayed an IC50 of 1.3 ± 0.3 nM.

`CC(=O)O[C@H]1C(=O)[C@@]2(C)[C@H]([C@H](OC(=O)c3ccccc3)[C@]3(O)C[C@H](OC(=O)[C@H](OC(=O)N(C)CCN(C)C(=O)OCc4ccc(NC(=O)[C@H](C)NC(=O)[C@@H](NC(=O)Cc5cc(OCCNC(=O)Cc6cc(OCc7cn(CCOCCOCCOCCOCC(=O)NCc8ccc(CN9C(=O)[C@H]%10CC(=O)N[C@@H](CCCNC(=N)N)C(=O)NCC(=O)N[C@@H](CC(=O)O)C(=O)NC[C@H]9C(=O)N%10)cc8)nn7)cc(OCc7cn(CCOCCOCCOCCOCC(=O)NCc8ccc(CN9C(=O)[C@H]%10CC(=O)N[C@@H](CCCNC(=N)N)C(=O)NCC(=O)N[C@@H](CC(=O)O)C(=O)NC[C@H]9C(=O)N%10)cc8)nn7)c6)cc(OCCNC(=O)c6ccc(OCc7cn(CCOCCOCCOCCOCC(=O)NCc8ccc(CN9C(=O)[C@H]%10CC(=O)N[C@@H](CCCNC(=N)N)C(=O)NCC(=O)N[C@@H](CC(=O)O)C(=O)NC[C@H]9C(=O)N%10)cc8)nn7)cc6)c5)C(C)C)cc4)[C@@H](NC(=O)c4ccccc4)c4ccccc4)C(C)=C1C3(C)C)[C@]1(OC(C)=O)CO[C@@H]1C[C@@H]2O` [compound 8, (cyclo[DKP‐RGD])3‐Val‐Ala‐PTX] displayed an IC50 of 1.2 ± 0.5 nM.

In the case of `CC(=O)O[C@H]1C(=O)[C@@]2(C)[C@H]([C@H](OC(=O)c3ccccc3)[C@]3(O)C[C@H](OC(=O)[C@H](OC(=O)N(C)CCN(C)C(=O)OCc4ccc(NC(=O)[C@H](C)NC(=O)[C@@H](NC(=O)c5ccc(OCc6cn(CCOCCOCCOCCOCC(=O)NCc7ccc(CN8C(=O)[C@H]9CC(=O)N[C@@H](CCCNC(=N)N)C(=O)NCC(=O)N[C@@H](CC(=O)O)C(=O)NC[C@H]8C(=O)N9)cc7)nn6)cc5)C(C)C)cc4)[C@@H](NC(=O)c4ccccc4)c4ccccc4)C(C)=C1C3(C)C)[C@]1(OC(C)=O)CO[C@@H]1C[C@@H]2O` [compound 6, cyclo[DKP‐RGD]‐Val‐Ala‐PTX (aromatic scaffold)], the IC50 stood at 27.3 ± 9.8 nM and the “increase of IC50 compared to the free ligand 1” value amounted to 6 fold.

Turning to `CC(=O)O[C@H]1C(=O)[C@@]2(C)[C@H]([C@H](OC(=O)c3ccccc3)[C@]3(O)C[C@H](OC(=O)[C@H](OC(=O)N(C)CCN(C)C(=O)OCc4ccc(NC(=O)[C@H](C)NC(=O)[C@@H](NC(=O)CCc5cn(CCOCCOCCOCCOCC(=O)NCc6ccc(CN7C(=O)[C@H]8CC(=O)N[C@@H](CCCNC(=N)N)C(=O)NCC(=O)N[C@@H](CC(=O)O)C(=O)NC[C@H]7C(=O)N8)cc6)nn5)C(C)C)cc4)[C@@H](NC(=O)c4ccccc4)c4ccccc4)C(C)=C1C3(C)C)[C@]1(OC(C)=O)CO[C@@H]1C[C@@H]2O` [compound 5, cyclo[DKP‐RGD]‐Val‐Ala‐PTX (aliphatic scaffold)], the IC50 amounted to 14.8 ± 3.9 nM and the “increase of IC50 compared to the free ligand 1” value worked out at 3 fold.

`CC(=O)O[C@H]1C(=O)[C@@]2(C)[C@H]([C@H](OC(=O)c3ccccc3)[C@]3(O)C[C@H](OC(=O)[C@H](OC(=O)N(C)CCN(C)C(=O)OCc4ccc(NC(=O)[C@H](C)NC(=O)[C@@H](NC(=O)Cc5cc(OCc6cn(CCOCCOCCOCCOCC(=O)NCc7ccc(CN8C(=O)[C@H]9CC(=O)N[C@@H](CCCNC(=N)N)C(=O)NCC(=O)N[C@@H](CC(=O)O)C(=O)NC[C@H]8C(=O)N9)cc7)nn6)cc(OCc6cn(CCOCCOCCOCCOCC(=O)NCc7ccc(CN8C(=O)[C@H]9CC(=O)N[C@@H](CCCNC(=N)N)C(=O)NCC(=O)N[C@@H](CC(=O)O)C(=O)NC[C@H]8C(=O)N9)cc7)nn6)c5)C(C)C)cc4)[C@@H](NC(=O)c4ccccc4)c4ccccc4)C(C)=C1C3(C)C)[C@]1(OC(C)=O)CO[C@@H]1C[C@@H]2O` [compound 7, (cyclo[DKP‐RGD])2‐Val‐Ala‐PTX] returned an IC50 of 4 ± 0.1 nM.

Source of the values: paper PMC5656903 (Chemistry (Weinheim an Der Bergstrasse, Germany), 2017).
